Changes are numbered by the printed parent chain. Each block holds one compound with its values, some of them ahead of it.
What was measured:
RKO cell line = experiment: MTT antiproliferative assay, RKO cell line; format: cell-based, human; details: NCM460 vs RKO
How it was run: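 Selectivity index is the IC50 in normal colon epithelial NCM460 cells divided by the IC50 in the colorectal cancer line. Both IC50s come from MTT viability assays: solvent-treated controls, formazan dissolved in DMSO, absorbance read-out, at least three independent replicates.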

SW480 cell line = experiment: MTT antiproliferative assay, SW480 cell line; format: cell-based, human; details: for inhibition of SW480 cells compared with the CVB-D group: 10 μM, CVB-D 12 μM
How it was run: (§1)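 MTT assay. Cells were grown in DMEM with 10% FBS and 1% penicillin/streptomycin at 37 °C, 5% CO2, then seeded at 5 × 10^3 to 6 × 10^3 cells/mL in 96-well plates. Screening was at 10 μM, with CVB-D (12 μM) as positive control and curcumin as comparator. The dose range was 0–8 μM in 1 μM steps. Solvent-only wells served as controls. Read-out was absorbance of DMSO-dissolved formazan. Data are mean ± SD, n ≥ 3.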

CT26 cell line = experiment: MTT antiproliferative assay, CT26 cell line; format: cell-based, mouse
How it was run: as §1

NCM460 cell line = experiment: MTT cytotoxicity, normal colon epithelial cell line NCM460; format: cell-based, human
How it was run: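 MTT viability in NCM460 normal human colon epithelial cells. Test compound and curcumin were each tested at 0, 5, 10, 20, 40 and 80 μM, diluted in medium from a 10 mmol/L DMSO stock, against a solvent control. Formazan was dissolved in DMSO and absorbance read. Toxicity was graded by USP classification. Data are mean ± SD, at least three independent replicates.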

THP-1 cell line = experiment: MTT cytotoxicity, THP-1 cell line; format: cell-based, human; details: 0 to 8 μM, all concentrations
How it was run: (§2)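 Viability of THP-1 (human monocytic) and RAW264.7 (mouse macrophage) cells was measured by MTT. Cells were grown in DMEM with 10% FBS at 37 °C, 5% CO2, then seeded at 5 × 10^3 to 6 × 10^3 cells/mL. Test compound was given at 0–8 μM alongside an equal-volume solvent control. Read-out was absorbance after DMSO solubilisation of formazan. Data are mean ± SD from at least three independent experiments.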

RAW264.7 cell line = experiment: MTT cytotoxicity, RAW264.7 cell line; format: cell-based, mouse; details: 0 to 8 μM, all concentrations
How it was run: as §2

Cyclin-D1 [1] = experiment: Western blot, Cyclin-D1 expression in SW480 cells; format: cell-based, human; details: SW480, 8 μM
How it was run: (§3)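 Western blot. SW480 or CT26 cells were seeded at 3 × 10^5 to 5 × 10^5/mL, allowed to adhere, then exposed to 0 (control) or 8 μM test compound for 24 h. Lysate protein was quantified by BCA and equalised, boiled, separated by SDS-PAGE, transferred to PVDF and detected with peroxidase labeling. Data are mean ± SD, at least three independent replicates, analysed by one-way ANOVA or t test.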

Cyclin-D1 [2] = experiment: Western blot, Cyclin-D1 expression in CT26 cells; format: cell-based, mouse; details: CT26, 8 μM
How it was run: as §3

p27 [3] = experiment: Western blot, p27 expression in SW480 cells; format: cell-based, human; details: SW480, 8 μM vs control
How it was run: as §3

p27 [4] = experiment: Western blot, p27 expression in CT26 cells; format: cell-based, mouse; details: CT26, 8 μM vs control
How it was run: as §3

PINK1 [5] = experiment: Western blot, PINK1 expression in SW480 cells; format: cell-based, human; details: SW480, 8 μM vs control
How it was run: as §3

PINK1 [6] = experiment: Western blot, PINK1 expression in CT26 cells; format: cell-based, mouse; details: CT26, 8 μM vs control
How it was run: as §3

Parkin [7] = experiment: Western blot, Parkin expression in SW480 cells; format: cell-based, human; details: SW480, 8 μM vs control
How it was run: as §3

Parkin [8] = experiment: Western blot, Parkin expression in CT26 cells; format: cell-based, mouse; details: CT26, 8 μM vs control
How it was run: as §3

SHP-2 [9] = target: T1, SHP-2 (Homo sapiens, UniProt Q06124); experiment: Western blot, SHP-2 expression in SW480 cells; format: cell-based; details: SW480, 8 μM
T1 sequence (Q06124 1-593): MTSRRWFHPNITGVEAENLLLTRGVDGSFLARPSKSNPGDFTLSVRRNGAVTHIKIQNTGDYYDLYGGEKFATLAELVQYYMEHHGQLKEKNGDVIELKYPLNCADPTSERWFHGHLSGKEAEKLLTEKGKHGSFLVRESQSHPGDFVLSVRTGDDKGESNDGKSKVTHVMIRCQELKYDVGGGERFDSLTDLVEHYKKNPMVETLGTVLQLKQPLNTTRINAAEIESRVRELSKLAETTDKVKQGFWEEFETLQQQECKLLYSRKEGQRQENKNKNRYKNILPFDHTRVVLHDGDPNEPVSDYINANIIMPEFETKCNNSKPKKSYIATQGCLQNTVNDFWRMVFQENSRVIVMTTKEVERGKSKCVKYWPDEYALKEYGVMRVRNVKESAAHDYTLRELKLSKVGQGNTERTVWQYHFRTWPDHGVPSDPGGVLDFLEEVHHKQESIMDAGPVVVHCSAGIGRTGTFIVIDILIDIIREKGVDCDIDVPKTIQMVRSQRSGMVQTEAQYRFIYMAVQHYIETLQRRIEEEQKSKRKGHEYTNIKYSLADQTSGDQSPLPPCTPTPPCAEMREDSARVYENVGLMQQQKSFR
How it was run: as §3

SHP-2 [10] = target: T2, SHP-2 (Mus musculus, UniProt P35235); experiment: Western blot, SHP-2 expression in CT26 cells; format: cell-based; details: CT26, 8 μM
T2 sequence (P35235 1-593): T1 sequence (Q06124 1-593) with M450V, A550V, K590R
How it was run: as §3

CDK1 [11] = target: CDK1 (Homo sapiens, UniProt P06493); experiment: Western blot, CDK1 expression in SW480 cells; format: cell-based; details: SW480, 8 μM
How it was run: as §3

CDK1 [12] = target: CDK1 (Mus musculus, UniProt P11440); experiment: Western blot, CDK1 expression in CT26 cells; format: cell-based; details: CT26, 8 μM
How it was run: as §3

PI3K [13] = experiment: Western blot, PI3K expression in SW480 cells; format: cell-based, human; details: SW480, 8 μM
How it was run: as §3

PI3K [14] = experiment: Western blot, PI3K expression in CT26 cells; format: cell-based, mouse; details: CT26, 8 μM
How it was run: as §3

Akt [15] = experiment: Western blot, Akt expression in SW480 cells; format: cell-based, human; details: SW480, 8 μM
How it was run: as §3

Akt [16] = experiment: Western blot, Akt expression in CT26 cells; format: cell-based, mouse; details: CT26, 8 μM
How it was run: as §3

SHP-2 [17] = target: T1, SHP-2; experiment: Western blot, SHP-2 in human TME; format: cell-based; details: SW480 cocultured with THP-1
How it was run: (§4)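 Western blot in tumour–macrophage cocultures: SW480 with THP-1 (human) and CT26 with RAW264.7 (mouse). Coculture drives the macrophages toward a cancer-promoting phenotype, after which test compound is applied. Protein was quantified by BCA, separated by SDS-PAGE, transferred to PVDF and detected with peroxidase labeling. Comparisons were against both the control and the untreated coculture. Data are mean ± SD, n ≥ 3.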

SHP-2 [18] = target: T2, SHP-2; experiment: Western blot, SHP-2 in mouse TME; format: cell-based; details: CT26 cocultured with RAW264.7
How it was run: as §4

[19] = system: cytokines (TGF-β, IL-10, and Arg-1); experiment: Western blot, cytokine expression in the TME; format: cell-based; details: vs coculture
How it was run: as §4

PI3K and Akt proteins = experiment: Western blot, PI3K-Akt pathway in TAMs; format: cell-based
How it was run: as §4

[20] = system: chemokine receptors, CC and CXC chemokine subfamilies; experiment: Chemokine mRNA levels in human and mouse TME; format: cell-based; details: human and mouse TME cocultures
How it was run: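 Human system: SW480 cells cocultured with THP-1 cells. Mouse system: CT26 cells cocultured with RAW264.7 cells. Coculture induces the macrophages to differentiate into cancer-promoting cells, which are then treated with test compound. Chemokine receptor and CC/CXC chemokine mRNA levels were measured and compared with the control group. Data are mean ± SD from at least three independent replicates.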

CDK1 (Homo sapiens, UniProt P06493), sequence (P06493 whole entry): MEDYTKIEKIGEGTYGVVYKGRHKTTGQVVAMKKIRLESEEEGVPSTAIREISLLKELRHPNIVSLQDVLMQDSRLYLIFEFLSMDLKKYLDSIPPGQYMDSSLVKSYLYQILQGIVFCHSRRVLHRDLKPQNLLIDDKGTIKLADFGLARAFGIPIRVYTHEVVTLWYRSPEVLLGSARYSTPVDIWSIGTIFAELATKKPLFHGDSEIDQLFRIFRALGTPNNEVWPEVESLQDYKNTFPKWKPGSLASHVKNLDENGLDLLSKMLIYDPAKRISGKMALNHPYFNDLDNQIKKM
CDK1 (Mus musculus, UniProt P11440), sequence (P11440 whole entry): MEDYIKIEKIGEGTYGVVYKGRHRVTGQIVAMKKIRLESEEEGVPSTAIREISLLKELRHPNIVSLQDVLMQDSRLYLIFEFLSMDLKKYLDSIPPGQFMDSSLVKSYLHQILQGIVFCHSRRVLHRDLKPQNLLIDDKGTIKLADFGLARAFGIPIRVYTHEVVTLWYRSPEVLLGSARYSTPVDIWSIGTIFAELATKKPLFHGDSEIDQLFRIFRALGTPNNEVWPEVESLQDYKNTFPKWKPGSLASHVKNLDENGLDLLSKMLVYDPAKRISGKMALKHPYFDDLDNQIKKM

IC50 (SW480 cell line; read-out: IC50 against SW480 cells, SW480 cells, MTT): 3710 nM
IC50 (CT26 cell line; read-out: IC50 against CT26 cells, CT26 cells, MTT): 1420 nM
SHP-2 inhibition rate (SHP-2 [9]): 76%
SHP-2 inhibition rate (SHP-2 [10]): 24%
CDK1 inhibition rate (CDK1 [11]): 18%
CDK1 inhibition rate (CDK1 [12]): 20%
inhibition rate on SHP-2 target in human TME (SHP-2 [17]): 65%
inhibition rate on SHP-2 target in mouse TME (SHP-2 [18]): 32%
effect on CCL and CXCL subfamilies (mRNA) [20]: able to inhibit
mRNA levels of CCR chemokine receptors [20]: significantly reduced
SMILES: COc1ccc(/C=C/C(=O)C(=CC2=CC=C[CH]2[Fe][CH]2C=CC=C2)C(=O)/C=C/c2ccc(OC)c(OC)c2)cc1OC (stereo not shown) [Compound 3f, Cyclopenta-2,4-dien-1-yl(2-((E)-5(3,4-dimethoxyphenyl)-2-((E)-3-(3,4-dimethoxyphenyl)acryloyl)-3-oxopenta-1,4-dien-1-yl)cyclopenta-2,4-dien-1-yl)iron]
selectivity index (SI), IC50 normal cells / IC50 RKO (RKO cell line): 162
inhibition of SW480 cells compared with the CVB-D group (SW480 cell line): markedly superior
selectivity index (SI), IC50 normal cells / IC50 SW480 (SW480 cell line; NCM460 vs SW480): 250
concentration of strongest (optimal) inhibition (SW480 cell line; SW480, tested 0-8 μM): 8 µM
concentration at which significant inhibition begins (SW480 cell line; SW480, vs control): 4 µM
proliferative capacity of CT26 cells compared to the control group (CT26 cell line; 10 μM): significant differences
optimal inhibitory concentration (CT26 cell line; CT26, tested 0-8 μM): 8 µM
concentration at which an inhibitory effect is demonstrated (CT26 cell line; CT26, vs control): 3 µM
selectivity index (SI), IC50 normal cells / IC50 CT26 (CT26 cell line; NCM460 vs CT26): 654
USP toxicity classification to normal colon epithelial cells (NCM460 cell line; NCM460): low toxic/nontoxic
viability of NCM460 cells (NCM460 cell line; at all concentrations (0, 5, 10, 20, 40, 80 μM)): above 87%
cell viability of THP-1 cells (THP-1 cell line): ~100%
cell viability of RAW264.7 cells (RAW264.7 cell line): ~100%
Cyclin-D1 protein expression inhibition rate (Cyclin-D1 [1]): 19%
effect on Cyclin-D1 protein compared to SW480 (Cyclin-D1 [2]): stronger inhibitory effect
expression of p27 protein (p27 [3]): significantly increased
expression of p27 protein (p27 [4]): significantly increased
expression of PINK1 protein (PINK1 [5]): significantly up-regulated
expression of PINK1 protein (PINK1 [6]): significantly increased
expression of Parkin protein (Parkin [7]): significantly up-regulated
expression of Parkin protein (Parkin [8]): significantly increased
PI3K expression inhibition rate (PI3K [13]): 46%
PI3K expression inhibition rate (PI3K [14]): 15%
Akt expression inhibition rate (Akt [15]): 48%
Akt expression inhibition rate (Akt [16]): 50%
expression levels of cytokines (TGF-β, IL-10, Arg-1) in the TME [19]: significantly reduced
expression levels of PI3K and Akt proteins in both coculture systems (PI3K and Akt proteins): reduced

SMILES: COc1cc(/C=C/C(=O)/C(=C\C2=CC=C[CH]2[Fe][CH]2C=CC=C2)C(=O)/C=C/c2ccc(OC)c(OC)c2)ccc1O (stereo not shown) [Compound 3b, Cyclopenta-2,4-dien-1-yl(2-((1E,4E)-5(3,4-dimethoxyphenyl)-2-((E)-3-(4-hydroxy-3-methoxyphenyl)acryloyl)-3-oxopenta-1,4-dien-1-yl)cyclopenta-2,4-dien-1-yl)iron]
inhibition of SW480 cells compared with the CVB-D group (SW480 cell line): markedly superior
proliferative capacity of CT26 cells compared to the control group (CT26 cell line; 10 μM): significant differences
proliferative capacity of CT26 cells compared to the CVB-D group (CT26 cell line; 10 μM, CVB-D 12 μM): no significant difference

— publication PMC11696753 (ACS Omega, 2024)
